# Measurements reported in ChEMBL document CHEMBL2163229, “Identifying novel adenosine receptor ligands by simultaneous proteochemometric modeling of rat and human bioactivity data” (J Med Chem, 2012).
# Columns and labels:
# Adenosine receptor A2a [1] = target: T1, Adenosine receptor A2a (Homo sapiens, UniProt P29274); test: Displacement of [3H]ZM241385 from human adenosine A2A receptor expressed in HEK 293 cells at 10 uM after 2 hrs by scintillation counting; assay type: cell-based; settings: HEK293
# T1 sequence (P29274 whole entry): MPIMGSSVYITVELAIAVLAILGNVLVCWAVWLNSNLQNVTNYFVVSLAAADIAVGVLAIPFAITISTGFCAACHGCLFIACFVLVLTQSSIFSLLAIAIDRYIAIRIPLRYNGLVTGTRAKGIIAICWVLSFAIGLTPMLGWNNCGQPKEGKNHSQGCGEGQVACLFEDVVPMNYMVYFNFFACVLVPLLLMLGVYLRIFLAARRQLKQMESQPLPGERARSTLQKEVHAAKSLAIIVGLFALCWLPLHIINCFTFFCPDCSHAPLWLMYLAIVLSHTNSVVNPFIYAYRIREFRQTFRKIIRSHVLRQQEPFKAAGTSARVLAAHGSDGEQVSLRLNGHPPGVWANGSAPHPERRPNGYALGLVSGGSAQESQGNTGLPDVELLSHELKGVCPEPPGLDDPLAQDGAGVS
# [2] = target: T2, Adenosine receptor A2b (Homo sapiens) (UniProt P29275); test: Displacement of [3H][…] from human adenosine A2B receptor expressed in CHO cells at 10 uM after 2 hrs by scintillation counting; assay type: cell-based
# T2 sequence (whole entry): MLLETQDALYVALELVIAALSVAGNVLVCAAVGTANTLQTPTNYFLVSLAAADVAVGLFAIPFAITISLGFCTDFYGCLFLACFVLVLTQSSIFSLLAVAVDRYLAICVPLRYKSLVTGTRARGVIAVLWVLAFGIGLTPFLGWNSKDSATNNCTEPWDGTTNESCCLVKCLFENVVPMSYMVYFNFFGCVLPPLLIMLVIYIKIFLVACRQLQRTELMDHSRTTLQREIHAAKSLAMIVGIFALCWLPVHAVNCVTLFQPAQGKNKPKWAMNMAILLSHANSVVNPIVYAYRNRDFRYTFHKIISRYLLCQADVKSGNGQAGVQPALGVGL
# In short: (§1)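 Stably transfected CHO membranes (15 μg protein) with 1.0 nM [3H]PSB603 final in 50 mM Tris·HCl pH 7.4, 1 U/mL ADA, 0.1% CHAPS, 2 h at 25 °C. Nonspecific binding with 100 μM NECA. GF/C filtration; washes in ice-cold Tris·HCl pH 7.4 plus 0.1% BSA. Ki by nonlinear regression using radioligand Ki of 0.41 nM.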
# Adenosine receptor A1 = target: T3, Adenosine receptor A1 (Homo sapiens, UniProt P30542); test: Displacement of [3H]DPCPX from human adenosine A1 receptor expressed in CHO cells after 1 hr by scintillation counting; assay type: cell-based
# T3 sequence (P30542 whole entry): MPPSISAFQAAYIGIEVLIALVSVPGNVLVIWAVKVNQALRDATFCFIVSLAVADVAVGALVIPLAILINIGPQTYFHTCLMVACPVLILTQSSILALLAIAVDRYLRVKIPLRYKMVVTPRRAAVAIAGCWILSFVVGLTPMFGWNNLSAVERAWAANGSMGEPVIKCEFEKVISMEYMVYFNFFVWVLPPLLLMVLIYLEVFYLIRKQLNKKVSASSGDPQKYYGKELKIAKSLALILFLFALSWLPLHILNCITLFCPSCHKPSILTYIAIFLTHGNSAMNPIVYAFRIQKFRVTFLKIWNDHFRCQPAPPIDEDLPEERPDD
# [3] = target: T4, Adenosine receptor A3 (Homo sapiens) (UniProt P0DMS8); test: Displacement of [3H]PSB11 from human adenosine A3 receptor expressed in HEK 293 cells at 10 uM after 1 hr by scintillation counting; assay type: cell-based; settings: HEK293
# T4 sequence (whole entry): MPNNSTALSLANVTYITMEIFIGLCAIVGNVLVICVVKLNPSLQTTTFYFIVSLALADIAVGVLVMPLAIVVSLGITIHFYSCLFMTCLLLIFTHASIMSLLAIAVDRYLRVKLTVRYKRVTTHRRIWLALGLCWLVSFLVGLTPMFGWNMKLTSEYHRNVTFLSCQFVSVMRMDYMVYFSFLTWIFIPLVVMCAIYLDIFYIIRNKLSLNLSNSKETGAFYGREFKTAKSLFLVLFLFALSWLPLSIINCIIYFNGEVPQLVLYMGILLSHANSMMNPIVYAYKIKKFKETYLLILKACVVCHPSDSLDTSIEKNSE
# Adenosine receptor A3 = target: T5, Adenosine receptor A3 (Homo sapiens, UniProt P0DMS8); test: Displacement of [3H]PSB11 from human adenosine A3 receptor expressed in HEK 293 cells after 1 hr by scintillation counting; assay type: cell-based, HEK293
# T5 sequence (P0DMS8 whole entry): T4 sequence (whole entry)
# Adenosine receptor A2b = target: T6, Adenosine receptor A2b (Homo sapiens, UniProt P29275); test: Displacement of [3H][…] from human adenosine A2B receptor expressed in CHO cells after 2 hrs by scintillation counting; assay type: cell-based; in short: as §1
# T6 sequence (P29275 whole entry): T2 sequence (whole entry)
# Adenosine receptor A2a [4] = target: T1, Adenosine receptor A2a; test: Displacement of [3H]ZM241385 from human adenosine A2A receptor expressed in HEK 293 cells after 2 hrs by scintillation counting; assay type: cell-based, HEK293
# [5] = target: T7, Adenosine receptor A1 (Homo sapiens) (UniProt P30542); test: Displacement of [3H]DPCPX from human adenosine A1 receptor expressed in CHO cells at 10 uM after 1 hr by scintillation counting; assay type: cell-based
# T7 sequence (whole entry): T3 sequence (P30542 whole entry)
SMILES,inhibition (Adenosine receptor A2a [1]) [%],inhibition [2] [%],Ki (Adenosine receptor A1) [nM],inhibition [3] [%],Ki (Adenosine receptor A3) [nM],Ki (Adenosine receptor A2b) [nM],Ki (Adenosine receptor A2a [4]) [nM],inhibition [5] [%]
C=CCn1c(=O)[nH]c2nc3cc(NC(C)=O)ccc3nc2c1=O,42,14,3200,-3,,,,
Nc1nc(-c2ccccc2)nc(-c2ccccc2O)n1,,,7.2,,440,220,43,
O=C(Cc1ccccc1)Nc1nn2c(-c3ccco3)nnc2s1,,-8,,3,,,5100,44
COCc1cc(C)nc2sc(-c3nc(N)nc(N(C)C)n3)c(N)c12,,-5,,33,,,1600,35
COc1nc(N)c(C#N)c(-c2ccc3c(c2)OCO3)c1C#N,,32,510,21,,,31000,
N#Cc1cnc(N)nc1-c1ccccc1,,,900,13,,,300,
